Measurements as given in ChEMBL document CHEMBL2086235, “A novel thiazolidine compound induces caspase-9 dependent apoptosis in cancer cells” (Bioorg Med Chem, 2012).
pIC50: −log10 of the molar value. Calls of active or inactive are those of the source. The rule behind the calls is not given here.

Experiments:
Huh-7 [1] = assay: Growth inhibition of human HuH7 cells incubated for 48 hrs by Giemsa staining; type: functional, cell-based
Outline: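 Cells grown overnight, compound added from DMSO solution, then incubated 48 h more. Attached cells stained with Giemsa and photographed; qualitative read-out.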

Huh-7 [2] = assay: Induction of cell death in human HuH7 cells at 2.5 to 40 uM incubated for 72 hrs by SRB assay; type: functional, cell-based
Outline: (§1)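 Cells seeded and grown 24 h at 37 °C, then treated 72 h in triplicate. Fixed with cold 10% TCA 1 h at 4 °C, stained with 0.4% SRB in 1% acetic acid 10 min, washed in 1% acetic acid. Dye solubilized in 10 mM Tris base; absorbance read at 515 nm. Normalized to DMSO control and Tz; three independent experiments.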

MCF7 [3] = assay: Induction of cell death in human MCF7 cells at 2.5 to 40 uM incubated for 72 hrs by SRB assay; type: functional, cell-based; outline: as §1
HCT-116 [4] = assay: Induction of cell death in human HCT116 cells at 2.5 to 40 uM incubated for 72 hrs by SRB assay; type: functional, cell-based; outline: as §1
[5] = Cell cycle arrest in human Mahlavu cells assessed as subG1/G1 phase accumulation at 5 uM incubated for 12 hrs to 24 hrs by propidium iodide staining based flow cytometry; type: functional
Outline: (§2)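 Cells seeded 100,000-200,000 per dish, grown 24 h, then held a further day in starvation medium (1% FBS, 1% P/S, 1% NEAA in DMEM). Treated with compound or DMSO, harvested by trypsinization, fixed in ice-cold 70% ethanol at 4 °C. Stained 40 min at 37 °C in the dark with propidium iodide, RNase A and Triton X-100 in PBS. G1 = 2N, G2 = 4N; >4N cells gated out.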

Huh-7 [6] = assay: Induction of caspase-8 cleavage in human HuH7 cells at 2.5 to 5 uM incubated for 6 to 24 hrs by Western blot; type: functional, cell-based
Outline: (§3)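 Huh7 treated with compound or DMSO for 6, 12 or 24 h. Lysates quantified by Bradford and heat-denatured. Blotted onto nitrocellulose and probed with antibodies to cleaved caspase-9, cleaved caspase-3 and caspase-8 (1:500, overnight at 4 °C). Bands quantified by densitometry and normalized to actin.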

HepG2 [7] = assay: Induction of apoptosis in human HepG2 cells assessed as cytochrome c release at 10 uM incubated for 48 hrs by immunostaining; type: functional, cell-based
Outline: (§4)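 After 48 h exposure, coverslip-grown cells fixed in 4% paraformaldehyde, permeabilized in ice-cold acetone, blocked in 3% BSA 1 h at 37 °C. Anti-cytochrome c monoclonal applied overnight at 4 °C, then FITC anti-mouse secondary 1 h at room temperature. Diffuse cytoplasmic staining scored by fluorescence microscopy.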

[8] = Cytotoxicity against human FOCUS cells incubated for 72 hrs by SRB assay; type: functional, cell-based
Outline: (§5)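 Cells grown in DMEM with 10% FCS, 2 mM L-glutamine, NEAA and antibiotics at 37 °C, 5% CO2, then seeded at 1000–5000 cells/well and grown 24 h. Compounds were added from DMSO for 72 h, following NCI guidelines. Cells were fixed in cold 10% TCA for 1 h at 4 °C and stained with 0.4% SRB in 1% acetic acid for 10 min. Bound dye was dissolved in 10 mM Tris and absorbance read at 515 nm.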

MCF7 [9] = assay: Cytotoxicity against human MCF7 cells incubated for 72 hrs by SRB assay; type: functional, cell-based; settings: MCF7, 72 h; outline: as §5
Huh-7 (Homo sapiens) [10] = assay: Induction of cell death in human Huh7 cells at 5 uM incubated for 72 hrs by real-time cell analysis
CAMA-1 [11] = assay: Cytotoxicity against human CAMA1 cells incubated for 72 hrs by SRB assay; type: functional, cell-based; settings: CAMA-1, 72 h; outline: as §5
Huh-7 [12] = assay: Induction of caspase-9 cleavage in human HuH7 cells at 2.5 to 5 uM incubated for 6 to 24 hrs by Western blot; type: functional, cell-based; outline: as §3
CAMA-1 [13] = assay: Induction of cell death in human CAMA1 cells at 0.02 uM incubated for 72 hrs by real-time cell analysis; type: functional, cell-based
Outline: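 Cells (1000-5000/well) on impedance plates monitored by real-time cell analysis. Treated about 24 h after seeding, in log phase, and followed 72 h against DMSO controls. Inhibition (%) = (1 − CI treated/CI DMSO) × 100. At least three repeats.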

FOCUS [14] = assay: Induction of apoptosis in human FOCUS cells assessed as cytochrome c release at 10 uM incubated for 48 hrs by immunostaining; type: functional, cell-based; outline: as §4
HepG2 [15] = assay: Induction of apoptosis in human HepG2 cells assessed as DNA fragmentation at 10 uM incubated for 48 hrs by TUNEL assay; type: functional, cell-based
Outline: (§6)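 Cells grown overnight on coverslips, then exposed 48 h. Fixed in cold methanol; TUNEL done with an in situ cell death detection kit. Nuclei counterstained with Hoechst 33258 (3 μg/mL, 5 min, dark) and viewed by fluorescence microscopy.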

Huh-7 [16] = assay: Induction of apoptosis in human HuH7 cells assessed as DNA fragmentation at 10 uM incubated for 48 hrs by TUNEL assay; type: functional, cell-based; outline: as §6
BT-20 = assay: Cytotoxicity against human BT20 cells incubated for 72 hrs by SRB assay; type: functional, cell-based; settings: BT-20, 72 h; outline: as §5
HepG2 [17] = assay: Increase in caspase-8 activation in human HepG2 cells at 10 uM incubated for 12 hrs in presence of 50 uM caspase-9 inhibitor z-LEHD-fmk by Caspase Glo assay; type: functional, cell-based
Outline: (§7)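 HepG2 pre-incubated 24 h at 37 °C with 50 μM of the named caspase inhibitor peptide or DMSO. Medium then replaced with fresh medium holding the same inhibitor plus compound. Caspase activity read by Caspase-Glo luminescence after 12 h. Values normalized to inhibitor-only wells without compound. Two independent experiments in duplicate; t-test.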

Huh-7 [18] = assay: Cytotoxicity against human HuH7 cells incubated for 72 hrs by SRB assay; type: functional, cell-based; settings: Huh-7, 72 h; outline: as §5
Huh-7 [19] = assay: Cell cycle arrest in human HuH7 cells assessed as subG1/G1 phase accumulation at 5 uM incubated for 12 hrs to 24 hrs by propidium iodide staining based flow cytometry; type: functional; outline: as §2
T47D = assay: Cytotoxicity against human T47D cells incubated for 72 hrs by SRB assay; type: functional, cell-based; outline: as §5
Huh-7 (Homo sapiens) [20] = assay: Induction of cell death in human Huh7 cells at 10 uM incubated for 72 hrs by real-time cell analysis
Huh-7 [21] = assay: Induction of caspase-3 cleavage in human HuH7 cells at 2.5 to 5 uM incubated for 6 to 24 hrs by Western blot; type: functional, cell-based; outline: as §3
HepG2 [22] = assay: Increase in caspase-8 activation in human HepG2 cells at 10 uM incubated for 12 hrs in presence of 50 uM caspase-3 inhibitor z-DEVD-fmk by Caspase Glo assay; type: functional, cell-based; outline: as §7
HepG2 [23] = assay: Increase in caspase-9 activation in human HepG2 cells at 10 uM incubated for 12 hrs in presence of caspase-3 inhibitor z-DEVD-fmk by Caspase Glo assay; type: functional, cell-based; outline: as §7
MFE-296 = assay: Cytotoxicity against human MFE296 cells incubated for 72 hrs by SRB assay; type: functional, cell-based; settings: MFE-296, 72 h; outline: as §5
HepG2 [24] = assay: Cytotoxicity against human HepG2 cells incubated for 72 hrs by SRB assay; type: functional, cell-based; settings: HepG2, 72 h; outline: as §5
HCT-116 [25] = assay: Cytotoxicity against human HCT116 cells incubated for 72 hrs by SRB assay; type: functional, cell-based; settings: HCT-116, 72 h; outline: as §5
HepG2 [26] = assay: Increase in caspase-9 activation in human HepG2 cells at 10 uM incubated for 12 hrs by Caspase Glo assay; type: functional, cell-based
Outline: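 HepG2 pre-incubated 24 h at 37 °C with DMSO, then moved to fresh medium with compound. Caspase-9 activity read by Caspase-Glo after 12 h and normalized to untreated controls. Two independent experiments in duplicate.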

HepG2 [27] = assay: Increase in caspase-9 activation in human HepG2 cells at 10 uM incubated for 12 hrs in presence of caspase-8 inhibitor z-IETD-fmk by Caspase Glo assay; type: functional, cell-based; outline: as §7
[28] = Cytotoxicity against human MV cells incubated for 72 hrs by SRB assay; type: functional, cell-based; outline: as §5
FOCUS [29] = assay: Induction of apoptosis in human FOCUS cells assessed as DNA fragmentation at 10 uM incubated for 48 hrs by TUNEL assay; type: functional, cell-based; outline: as §6
Huh-7 [30] = assay: Induction of apoptosis in human HuH7 cells assessed as cytochrome c release at 10 uM incubated for 48 hrs by immunostaining; type: functional, cell-based; outline: as §4

CCCCCCCCCCC(=O)N(CC(=O)OC)C[C@@H]1CSC(c2ccccc2)N1C(=O)c1ccccc1 (stereo partly drawn)
growth inhibition (GI) (Huh-7 [1]): inactive

O=C(O)CN(C[C@@H]1CSC(c2ccccc2)N1C(=O)c1ccccc1)C(=O)c1c(F)c(F)c(F)c(F)c1F (stereo partly drawn)
growth inhibition (GI) (Huh-7 [1]): inactive

O=C(c1c(F)c(F)c(F)c(F)c1F)N(CCc1ccsc1)C[C@@H]1CSC(c2ccccc2)N1C(=O)c1ccccc1 (stereo partly drawn)
growth inhibition (GI) (Huh-7 [1]): inactive

CCCCCCC(C)NC(=O)[C@@H]1CSC(c2ccccc2)N1C(=O)Cn1cc(C)c(=O)[nH]c1=O (stereo partly drawn)
growth inhibition (GI) (Huh-7 [1]): inactive

Cc1cn(CC(=O)N2C(c3ccccc3)SC[C@H]2C(=O)NC(C)(C)C)c(=O)[nH]c1=O (stereo partly drawn)
Activity (Huh-7 [2]): inactive | Activity (MCF7 [3]): inactive | growth inhibition (GI) (Huh-7 [1]): inactive | Activity (HCT-116 [4]): inactive

CCCCCCC(=O)N(CC(=O)O)C[C@@H]1CSC(c2ccccc2)N1C(=O)c1ccccc1 (stereo partly drawn)
growth inhibition (GI) (Huh-7 [1]): inactive

COC(=O)CN(C[C@@H]1CSC(c2ccccc2)N1C(=O)c1ccccc1)C(=O)C(C)(C)C (stereo partly drawn)
growth inhibition (GI) (Huh-7 [1]): inactive

CCOC(=O)Cn1cc(C(=O)N2C(c3ccccc3)SC[C@H]2C(=O)OCC)nn1 (stereo partly drawn)
growth inhibition (GI) (Huh-7 [1]): inactive

CCCCCCCCCCC(=O)N(CC(=O)O)C[C@@H]1CSC(c2ccccc2)N1C(=O)c1ccccc1 (stereo partly drawn)
growth inhibition (GI) (Huh-7 [1]): inactive

C#CC(=O)N1C(c2ccccc2)SC[C@H]1C(=O)OCC (mixture of isomers)
Activity [5]: Active | Activity (Huh-7 [6]): inactive | Activity (HepG2 [7]): Active | pIC50 [8]: 5.26 | pIC50 (MCF7 [9]): 5.33 | Activity (Huh-7 (Homo sapiens) [10]): 100% | pIC50 (CAMA-1 [11]): 8.00 | Activity (Huh-7 [12]): Active | Activity (CAMA-1 [13]): inactive | Activity (FOCUS [14]): Active | Activity (Huh-7 [2]): Active | Activity (HepG2 [15]): Active | Activity (Huh-7 [16]): Active | pIC50 (BT-20): 5.80 | Activity (HepG2 [17]): inactive | pIC50 (Huh-7 [18]): 5.28 | Activity (MCF7 [3]): Active | Activity (Huh-7 [19]): Active | pIC50 (T47D): 5.12 | Activity (Huh-7 (Homo sapiens) [20]): 100% | Activity (Huh-7 [21]): Active | growth inhibition (GI) (Huh-7 [1]): Active | Activity (HepG2 [22]): inactive | Activity (HCT-116 [4]): Active | Activity (HepG2 [23]): inactive | pIC50 (MFE-296): 6.30 | pIC50 (HepG2 [24]): 5.00 | pIC50 (HCT-116 [25]): 5.03 | Activity (HepG2 [26]): Active | Activity (HepG2 [27]): inactive | pIC50 [28]: 6.39 | Activity (FOCUS [29]): Active | Activity (Huh-7 [30]): Active

Cc1cn(CC(=O)N2C(c3ccccc3)SC[C@H]2C(=O)NCCc2ccccc2)c(=O)[nH]c1=O (stereo partly drawn)
growth inhibition (GI) (Huh-7 [1]): inactive

CCCCCCCCCCCCNC(=O)[C@@H]1CSC(c2ccccc2)N1C(=O)Cn1cc(C)c(=O)[nH]c1=O (stereo partly drawn)
growth inhibition (GI) (Huh-7 [1]): inactive

CC(C)(C)C(=O)N(CCc1ccsc1)C[C@@H]1CSC(c2ccccc2)N1C(=O)c1ccccc1 (stereo partly drawn)
Activity (Huh-7 [2]): inactive | Activity (MCF7 [3]): inactive | growth inhibition (GI) (Huh-7 [1]): inactive | Activity (HCT-116 [4]): inactive

CCOC(=O)[C@@H]1CSC(c2ccccc2)N1C(=O)c1cn(CCc2ccccc2)nn1 (stereo partly drawn)
growth inhibition (GI) (Huh-7 [1]): inactive

CCOC(=O)[C@@H]1CSC(c2ccccc2)N1C(=O)c1cn(Cc2ccccc2)nn1 (stereo partly drawn)
growth inhibition (GI) (Huh-7 [1]): inactive
